Assay results: ChEMBL document CHEMBL1157192, “No carrier added synthesis of O-(2'-[18F]fluoroethyl)-L-tyrosine via a novel type of chiral enantiomerically pure precursor, NiII complex of a (S)-tyrosine Schiff base” (Bioorg Med Chem, 2008)

Tests used:
Settings in all cases: in vivo
Muscle tissue [1] = test: Biodistribution in muscle of Wistar rat bearing turpentine-induced aseptic abscess at 150-180 uCi after 40 mins; assay type: ADME, organism-based
Procedure, shortened: (§1)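 Male Wistar rats (150–200 g) received 150–180 μCi ([…]) [18F]FET in 0.3 mL isotonic solution via the jugular vein. They were killed at 40 min. Organs were dissected, blotted of blood, weighed and gamma-counted, and values are given as %ID/g, with five rats per time point. Glioma35 homografts grew for 14 days after subcutaneous or intramuscular injection into the right hind limb. Abscesses were raised by turpentine oil (10 μL) into the right hind-limb muscle 24 h before the experiment.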

Kidney [2] = test: Biodistribution in kidney of Wistar rat bearing turpentine-induced aseptic abscess at 150-180 uCi after 40 mins; assay type: ADME, organism-based; procedure, shortened: as §1
[3] = Biodistribution in urinary bladder of Wistar rat bearing turpentine-induced aseptic abscess at 150-180 uCi after 40 mins; assay type: ADME, organism-based; procedure, shortened: as §1
Brain [4] = test: Biodistribution in brain of Wistar rat bearing turpentine-induced aseptic abscess at 150-180 uCi after 40 mins; assay type: ADME, organism-based; procedure, shortened: as §1
Heart [5] = test: Biodistribution in heart of Wistar rat bearing glioma35 rat tumor at 150-180 uCi after 40 mins; assay type: ADME, organism-based; procedure, shortened: as §1
Blood [6] = test: Biodistribution in blood of Wistar rat bearing glioma35 rat tumor at 150-180 uCi after 40 mins; assay type: ADME, organism-based; procedure, shortened: as §1
[7] = Biodistribution in urinary bladder of Wistar rat bearing glioma35 rat tumor at 150-180 uCi after 40 mins; assay type: ADME, organism-based; procedure, shortened: as §1
Muscle tissue [8] = test: Biodistribution in muscle of Wistar rat bearing glioma35 rat tumor at 150-180 uCi after 40 mins; assay type: ADME, organism-based; procedure, shortened: as §1
[9] = Biodistribution in tumor of Wistar rat bearing glioma35 rat tumor at 150-180 uCi after 40 mins; assay type: ADME, organism-based, Neoplasm; procedure, shortened: as §1
Blood [10] = test: Biodistribution in blood of Wistar rat bearing turpentine-induced aseptic abscess at 150-180 uCi after 40 mins; assay type: ADME, organism-based; procedure, shortened: as §1
[11] = Biodistribution in abscess of Wistar rat bearing turpentine-induced aseptic abscess at 150-180 uCi after 40 mins; assay type: ADME, organism-based; procedure, shortened: as §1
Brain [12] = test: Biodistribution in brain of Wistar rat bearing glioma35 rat tumor at 150-180 uCi after 40 mins; assay type: ADME, organism-based; procedure, shortened: as §1
Kidney [13] = test: Biodistribution in kidney of Wistar rat bearing glioma35 rat tumor at 150-180 uCi after 40 mins; assay type: ADME, organism-based; procedure, shortened: as §1
Liver [14] = test: Biodistribution in liver of Wistar rat bearing glioma35 rat tumor at 150-180 uCi after 40 mins; assay type: ADME, organism-based; procedure, shortened: as §1
Heart [15] = test: Biodistribution in heart of Wistar rat bearing turpentine-induced aseptic abscess at 150-180 uCi after 40 mins; assay type: ADME, organism-based; procedure, shortened: as §1
Liver [16] = test: Biodistribution in liver of Wistar rat bearing turpentine-induced aseptic abscess at 150-180 uCi after 40 mins; assay type: ADME, organism-based; procedure, shortened: as §1

Drug uptake (Muscle tissue [1]): 1.32 % ID/g
Drug uptake (Kidney [2]): 1.58 % ID/g
Drug uptake [3]: 3.94 % ID/g
Drug uptake (Brain [4]): 1 % ID/g
Drug uptake (Heart [5]): 0.98 % ID/g
Drug uptake (Blood [6]): 1.24 % ID/g
Drug uptake [7]: 2.51 % ID/g
Drug uptake (Muscle tissue [8]): 0.84 % ID/g
Drug uptake [9]: 2.53 % ID/g
Drug uptake (Blood [10]): 1.45 % ID/g
Drug uptake [11]: 1.75 % ID/g
Drug uptake (Brain [12]): 0.54 % ID/g
Drug uptake (Kidney [13]): 0.86 % ID/g
Drug uptake (Liver [14]): 1.03 % ID/g
Drug uptake (Heart [15]): 1.47 % ID/g
Drug uptake (Liver [16]): 1.24 % ID/g
SMILES: N[C@@H](Cc1ccc(OCC[18F])cc1)C(=O)O [FLORETYROSINE F18]
